Results from paper PMC6688896 (Bioorganic & medicinal chemistry, 2018).
Read-outs that look alike come from different tables or passages of the source.

What was measured:
CCD841Co colonic cells = experiment: Oxygen consumption rate, Seahorse XFp analyzer; format: cell-based; conditions: 1 μM, vs DMSO control media
Procedure, shortened: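 CCD841Co cells seeded at 8000 cells/well in XFp miniplates and attached overnight (37 °C, 5% CO2). Basal OCR recorded, then 1 μM test compound or DMSO in media added. Mito Stress Test followed with sequential 1 μM oligomycin, 1 μM FCCP, and 0.5 μM rotenone plus antimycin A. Mean ± SD, n = 2.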

pAMPK in CCD841Co cells = experiment: Phospho-AMPK levels by Western blot; format: cell-based; conditions: whole cell lysate, vs DMSO control
Procedure, shortened: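 CCD841Co cells grown in MEM with 1 mM pyruvate, non-essential amino acids, 10% FBS. Plated at 0.27 million/well on poly-D-lysine-coated 12-well plates and attached overnight. Medium replaced with test compound or DMSO diluted in DMEM with 2 mM pyruvate and 2 mM L-glutamine. Lysed in Laemmli buffer; immunoblotted for phospho-AMPK (Thr172) and total AMPK, β-actin loading control.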

six CRC tumor cell lines = experiment: MTS cell proliferation assay, panel of six CRC cell lines; format: cell-based; conditions: 72 h, read-out: IC50 values, range over the six CRC cell lines
Procedure, shortened: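 Six CRC lines, each in its own medium (Leibovitz's, McCoy's 5A, MEM or RPMI) with 10% FBS and penicillin-streptomycin. Seeded at 5000 cells/well, then exposed 72 h to test compound over 0.04–10 μM or 0.001–10 μM depending on compound. Viability by colorimetric MTS; IC50 from curve fitting.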

[1] = Plasma pharmacokinetics after oral dose; format: in vivo, NOD/SCID mice; conditions: DK419 1 mg/kg oral, mice
Procedure, shortened: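 Test compound at 0.2 mg/mL in 10% N-methylpyrrolidinone/90% PEG300, single oral 1 mg/kg to NOD/SCID mice (n = 4). Serial tail-vein blood into heparin, pre-dose to 72 h. Plasma extracted with ethyl acetate plus an internal standard analog, then LC/MS/MS; calibration range 2.4 (LLOQ) to 1000 ng/mL. Parameters from compartmental (first-order absorption/elimination) and non-compartmental analysis.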

CRC240 PDX tumors = experiment: CRC240 PDX xenograft tumor growth; format: in vivo, NOD/SCID mice; conditions: vs vehicle, n = 3
Procedure, shortened: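 CRC240 PDX tissue washed and minced in PBS at 150 mg/ml, 200 μl implanted in NOD/SCID flanks. At about 100 mm3, mice randomized and dosed orally once daily for 11 days with test compound suspended at […] in 10% 1-methyl-2-pyrrolidinone/90% PEG300, or vehicle. Tumor size and body weight on days 0, 4, 8, 11; mean ± SEM, n = 3; two-tailed Student's t test vs vehicle.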

[2] = Body weight in CRC240 PDX xenograft study; format: in vivo; conditions: DK419 1 mg/kg orally daily for 11 days, tumor-bearing NOD/SCID mice
HCT116 cells = conditions: 0.5 and 1.5 μM; cited from earlier work
[3] = Niclosamide 200 mg/kg oral, mice, plasma, non-compartmental, cited from earlier work

Row | Compound | oxygen consumption rate (CCD841Co colonic cells) | pAMPK levels by Western blot (pAMPK in CCD841Co cells) | IC50 (six CRC tumor cell lines) [µM] | time for which plasma levels were sustained [1] | AUCinf ([1]; plasma, compartmental) | AUCinf/DOSE ([1]; plasma, compartmental) | CL/F ([1]; plasma, compartmental) | Vd/F ([1]; plasma, compartmental) | AUCinf ([1]; plasma, non-compartmental) | AUCinf/DOSE ([1]; plasma, non-compartmental) | CL/F ([1]; plasma, non-compartmental) | Vd/F (Vz) ([1]; plasma, non-compartmental) | AUC0-LAST ([1]; plasma, non-compartmental, 0–72 h) | growth of CRC240 PDX tumors (tumor volume) (CRC240 PDX tumors; DK419 1 mg/kg orally daily for 11 days) | body weight [2] | growth of CRC240 PDX tumors (tumor volume) (CRC240 PDX tumors; Niclosamide 72 mg/kg orally daily for 11 days) | oxygen consumption rate (HCT116 cells) | AUC0-LAST ([3]; 0–24 h) | AUCinf [3]
1 | O=C(Nc1ccc(C(F)(F)F)cc1)c1cc(Cl)cc2nc(C(F)(F)F)[nH]c12 [DK419, 6-chloro-2-(trifluoromethyl)-N-(4-(trifluoromethyl)phenyl)-1H-benzo[d]imidazole-4-carboxamide] | increases the rate of oxygen consumption | increased the levels of pAMPK | 0.07 to 0.36 | more than 24 hours | 16.3 µg·h/mL (per kg BW) | 16.3 µg·h/mL (per mg) | 0.06 L/h (per kg BW) | 0.98 L (per kg BW) | 16.9 µg·h/mL (per kg BW) | 16.9 µg·h/mL (per mg) | 0.06 L/h (per kg BW) | 0.80 (Vz) L (per kg BW) | 16.8 ( 0–72 h) h μg/mL (per kg BW) | inhibited the growth of CRC240 PDX tumors compared to vehicle control | Neither DK419 nor Niclosamide produced a change in body weight |  |  |  | 
2 | O=C(Nc1ccc([N+](=O)[O-])cc1Cl)c1cc(Cl)ccc1O [Niclosamide, reference compound] | increases the oxygen consumption rate | increased pAMPK levels versus control | 0.11 to 2.39 |  |  |  |  |  |  |  |  |  |  |  |  | inhibited tumor growth | caused oxygen consumption rate to increase | 1.01 ( 0–24 h) h μg/mL (per kg BW) | 1.02 µg·h/mL (per kg BW)
